Assay results published in publication PMC10791069 (SLAS discovery : advancing life sciences R & D, 2019).
Where two headings read alike, the source gives them in different places.

Experiments:
HEK 293 cells = assay: CellTiter-Glo cytotoxicity qHTS, HEK 293; assay type: cell-based, human; conditions: for EC50: read-out: EC50 HEK 293; for cell killing of HEK 293 cells (in words): 48 hr; for cell killing of HEK 293 compared with cancer cell line KB-3–1 (in words): pan-active outliers, 12 dose-point confirmation
In short: (§1)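 HEK 293 (250 cells/well) or NIH 3T3 (400 cells/well) are seeded in 5 μL. Dosing: annotated library 8-pt (0.6 nM–46 μM) or 11-pt (0.8 nM–46 μM); diversity library 4-pt, mostly 115, 58, 12 and 2.3 μM; cherry-picks confirmed over 12 points, 0.3 nM–46 μM final. Incubate 48 hr at 37 °C, then read CellTiter-Glo luminescence after 10 min. Normalize to DMSO and 9.2 μM bortezomib; EC50 from a four-parameter logistic fit.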

NIH 3T3 cells = assay: CellTiter-Glo cytotoxicity qHTS, NIH 3T3; assay type: cell-based, murine; conditions: for EC50: read-out: EC50 NIH 3T3; for cell killing of NIH 3T3 cells (in words): 48 hr; for cell killing of NIH 3T3 compared with cancer cell line KB-3–1 (in words): pan-active outliers, 12 dose-point confirmation
In short: as §1

CRL-7250 cells = assay: CellTiter-Glo cytotoxicity qHTS, CRL-7250; assay type: cell-based, human; conditions: for cell killing of CRL-7250 cells (in words): CellTiter-Glo, 48 hr
In short: (§2)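 CRL-7250 (primary) or HaCat cells are seeded at 500 cells/well in 5 μL medium. Test compound is pin-transferred as an 8-pt series (0.6 nM–46 μM, 1:5) or an 11-pt series (0.8 nM–46 μM, 1:3). Incubate 48 hr at 37 °C and 85% humidity. Add CellTiter-Glo and read luminescence after 10 min at room temperature. Normalize to DMSO (0%) and 9.2 μM bortezomib (−100%); EC50 comes from a four-parameter logistic fit.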

HaCat cells = assay: CellTiter-Glo cytotoxicity qHTS, HaCat; assay type: cell-based, human
In short: as §2

KB 3–1 cells = assay: CellTiter-Glo cytotoxicity qHTS, KB 3-1; assay type: cell-based, human; conditions: for EC50: read-out: EC50 KB 3–1; for cell killing of KB 3–1 cells (in words): 48 hr
In short: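 HeLa-derived KB 3–1 cells are seeded at 500 cells/well in 5 μL. Annotated library is tested 8-pt (0.6 nM–46 μM, 1:5) or 11-pt (0.8 nM–46 μM, 1:3); cherry-picks are retested 12-pt, 0.3 nM–46 μM final. Incubate 48 hr at 37 °C, then read CellTiter-Glo luminescence after 10 min at room temperature. Normalize to DMSO and 9.2 μM bortezomib; EC50 from a four-parameter logistic fit.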

[1] = target: Photinus pyralis luciferase (Photinus pyralis, UniProt P08659); assay: Firefly luciferase inhibition assay; assay type: biochemical; conditions: read-out: EC50 Luciferase; 10 nM Photinus pyralis luciferase, 10 μM ATP, 10 μM D-Luciferin
Sequence of Photinus pyralis luciferase (P08659 whole entry): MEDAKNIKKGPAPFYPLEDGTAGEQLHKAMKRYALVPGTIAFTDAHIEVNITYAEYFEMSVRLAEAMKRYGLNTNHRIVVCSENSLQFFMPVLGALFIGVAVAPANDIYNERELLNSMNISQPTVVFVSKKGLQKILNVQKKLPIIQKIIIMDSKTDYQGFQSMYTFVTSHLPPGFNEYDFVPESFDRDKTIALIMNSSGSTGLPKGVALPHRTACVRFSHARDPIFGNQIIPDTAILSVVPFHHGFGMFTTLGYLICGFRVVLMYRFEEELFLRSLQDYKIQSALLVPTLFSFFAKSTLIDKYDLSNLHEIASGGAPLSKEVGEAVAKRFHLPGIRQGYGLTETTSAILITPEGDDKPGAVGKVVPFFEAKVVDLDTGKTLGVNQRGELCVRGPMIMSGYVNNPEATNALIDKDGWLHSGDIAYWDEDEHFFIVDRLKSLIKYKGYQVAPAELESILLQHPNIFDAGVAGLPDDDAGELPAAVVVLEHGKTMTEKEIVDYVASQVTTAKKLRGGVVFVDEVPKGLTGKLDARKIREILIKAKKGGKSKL

[2] = target: T1, CTG engineered firefly luciferase (Photuris pensylvanica, UniProt Q27757); assay: CellTiter-Glo luciferase counter-assay; assay type: biochemical; conditions: read-out: EC50 CTG Luciferase; cell-free media with CTG and ATP added as substrate
T1 sequence (Q27757 1-545): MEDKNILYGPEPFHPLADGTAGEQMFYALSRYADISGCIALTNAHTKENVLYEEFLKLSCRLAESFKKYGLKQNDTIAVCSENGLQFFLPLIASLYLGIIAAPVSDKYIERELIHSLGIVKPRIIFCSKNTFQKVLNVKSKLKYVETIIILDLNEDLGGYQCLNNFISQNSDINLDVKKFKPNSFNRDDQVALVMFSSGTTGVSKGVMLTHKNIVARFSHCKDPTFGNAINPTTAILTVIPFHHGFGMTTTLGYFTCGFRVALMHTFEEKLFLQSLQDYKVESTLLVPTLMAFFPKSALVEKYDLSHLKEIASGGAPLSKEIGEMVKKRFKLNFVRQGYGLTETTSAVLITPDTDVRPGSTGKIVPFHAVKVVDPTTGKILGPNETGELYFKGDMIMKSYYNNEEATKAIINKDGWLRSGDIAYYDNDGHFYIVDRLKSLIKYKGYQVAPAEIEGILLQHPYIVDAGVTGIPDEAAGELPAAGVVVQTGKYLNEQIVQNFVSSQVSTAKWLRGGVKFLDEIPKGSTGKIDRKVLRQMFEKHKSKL

HEK293 cells = assay: Bright-field microscopy of treated cells; assay type: cell-based, human; conditions: 48 hr, at concentrations suggested to be cytotoxic by CTG dose-response data
[3] = CellTiter-Glo, 48 hr incubation

CC(C)C[C@H](NC(=O)[C@@H](NC(=O)c1cccc(-c2ccccc2)n1)[C@@H](C)O)B(O)O [delanzomib]
EC50 (HEK 293 cells; Homo sapiens, HEK293, 48 h): 148 nM
EC50 (NIH 3T3 cells; Mus musculus, NIH3T3, 48 h): 82 nM
EC50 (CRL-7250 cells; Homo sapiens, 48 h, read-out: EC50 CRL-7250): 205 nM
EC50 (HaCat cells; Homo sapiens, HaCaT, 48 h, read-out: EC50 HaCat): 326 nM
EC50 (KB 3–1 cells; Homo sapiens, KB 3-1, 48 h): 186 nM

COc1ncc2cc(C(=O)Nc3cc(C(=O)NCc4cccc(Cl)c4)ccc3Cl)c(=O)[nH]c2n1 [TC-S7004]
cell killing of HEK 293 cells (in words) (HEK 293 cells; CellTiter-Glo): no effect
cell killing of NIH 3T3 cells (in words) (NIH 3T3 cells; CellTiter-Glo): no effect
cell killing of CRL-7250 cells (in words) (CRL-7250 cells): no effect
cell killing of HaCat cells (in words) (HaCat cells; CellTiter-Glo, 48 hr): no effect
cell killing of KB 3–1 cells (in words) (KB 3–1 cells; CellTiter-Glo): complete killing
EC50 (KB 3–1 cells; [3]): 3200 nM

c1cc(-c2cnn3cc(-c4ccc(N5CCNCC5)cc4)cnc23)c2cccnc2c1 [LDN-212854]
cell killing of HEK 293 cells (in words) (HEK 293 cells; CellTiter-Glo): partial killing
EC50 (HEK 293 cells; [3]): 16400 nM
cell killing of NIH 3T3 cells (in words) (NIH 3T3 cells; CellTiter-Glo): no effect
cell killing of CRL-7250 cells (in words) (CRL-7250 cells): no effect
cell killing of KB 3–1 cells (in words) (KB 3–1 cells; CellTiter-Glo): complete killing
EC50 (KB 3–1 cells; [3]): 4100 nM

O=C(Nc1ccccc1)OC[C@H]1C[C@@H]2CCN1C[C@@H]2c1cc(C2CCCC2)nc(-c2ccncc2)n1 [NCGC00421344]
potency in HEK 293 cell relative to the other two cell lines (NIH 3T3, KB 3–1) (HEK 293 cells; CellTiter-Glo EC50 comparison): > 10 fold

Cc1nn2c(c1-c1ccccc1Oc1ccccc1)N(Cc1ccccc1O)CCC2 [NCGC00420455]
cell killing of HEK 293 compared with cancer cell line KB-3–1 (in words) (HEK 293 cells): greater cell killing
cell killing of NIH 3T3 compared with cancer cell line KB-3–1 (in words) (NIH 3T3 cells): greater cell killing

O=C(c1ccc(Cl)cc1)N1CCOCC2(CN(Cc3cc(F)cc(F)c3)C2)C1 [NCGC00419015]
EC50 (HEK 293 cells; [3]): 510 nM
EC50 (NIH 3T3 cells; [3]): 720 nM
EC50 (KB 3–1 cells; [3]): 640 nM

COc1cccc(-c2ncc3c(n2)OCCN(c2ccccc2)C3=O)c1 [NCGC00413522]
EC50 [1]: 890 nM
EC50 [2]: 26600 nM
cell growth by bright-field microscopy (HEK293 cells): unaffected cell growth

Cc1nn2c(c1-c1ccccc1-c1ccccc1)N(Cc1ccc(O)cc1)CCC2 [NCGC00420512]
cell killing of HEK 293 compared with cancer cell line KB-3–1 (in words) (HEK 293 cells): greater cell killing
cell killing of NIH 3T3 compared with cancer cell line KB-3–1 (in words) (NIH 3T3 cells): greater cell killing

Cc1nn2c(c1-c1ccccc1-c1ccccc1)N(CC1CC1)CCC2 [NCGC00420435]
cell killing of HEK 293 compared with cancer cell line KB-3–1 (in words) (HEK 293 cells): greater cell killing
cell killing of NIH 3T3 compared with cancer cell line KB-3–1 (in words) (NIH 3T3 cells): greater cell killing

O=C1c2cnc(-c3cc4ccccc4o3)nc2OCCN1c1ccccc1 [NCGC00413607]
EC50 [1]: 80 nM
EC50 [2]: 7300 nM
cell growth by bright-field microscopy (HEK293 cells): unaffected cell growth
